Laboratory results reported in ChEMBL document CHEMBL4706684, “Discovering High Potent Hsp90 Inhibitors as Antinasopharyngeal Carcinoma Agents through Fragment Assembling Approach” (J Med Chem, 2021).
The source made the active and inactive calls. The calls are words filed in the database; no cut-off is given here.

Tests used:
[1] = target: T1, Heat shock protein HSP 90-alpha (Homo sapiens, UniProt P07900); assay: Potency index, ratio of IC50 for 17-AAG to IC50 for inhibition of HSP90-alpha (unknown origin) expressed in Escherichia coli BL21 assessed as reduction in ATPase activity in presence of PEP, NADH and ATP by pyruvate kinase/lactic dehydrogenase based coupled enzyme assay
Outline: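 The reaction was started with 2 μM Hsp90 at 37 °C and followed as the decrease in absorbance at 340 nm. Compounds were added to the reaction mixture, with 17-AAG as reference.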

[2] = target: T1, Heat shock protein HSP 90-alpha; assay: Inhibition of HSP90-alpha in human CNE-2 cells assessed as reduction in PKB protein levels at 20 to 500 nM incubated for 24 hrs by immunoblot analysis; type: cell-based; settings: dose 20-500 nM
Outline: (§1)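 CNE2 cells (RPMI 1640, 10% FBS, 37 °C, 5% CO₂) were incubated with inhibitor for 24 h, then lysed in RIPA buffer on ice for 30 min. Lysates were run on 8–12% SDS-PAGE and transferred to PVDF. Membranes were blocked with 5% milk and probed with primary antibodies overnight, then HRP secondaries. Detection was by chemiluminescence with actin as loading control.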

CNE-2 [3] = assay: Induction of apoptosis in human CNE-2 cells assessed as Bcl-XL degradation at 20 to 500 nM incubated for 24 hrs by immunoblot analysis; type: functional, cell-based; settings: dose 20-500 nM; outline: as §1
CNE-2 [4] = assay: Induction of apoptosis in human CNE-2 cells assessed as Bcl-XL degradation at 70 nM incubated for 24 hrs in presence of HSP90-alpha siRNA by immunoblot analysis; type: functional, cell-based
Outline: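 CNE2 cells were transiently transfected with Hsp90 siRNA (siHsp90-1 or siHsp90-2) at 150 nM final using Lipofectamine 2000. They were then incubated with inhibitor for 24 h and immunoblotted: RIPA lysis, 8–12% SDS-PAGE, PVDF, overnight primary antibodies, HRP secondaries, chemiluminescence, actin as loading control.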

[5] = target: T1, Heat shock protein HSP 90-alpha; assay: Inhibition of HSP90-alpha in human CNE-2 cells assessed as reduction in PKB protein levels at 70 nM incubated for 24 hrs in presence of HSP90-beta siRNA by immunoblot analysis; type: cell-based
CNE-2 [6] = assay: Antitumor activity against human CNE-2 cells xenografted in nu/nu mouse assessed as induction of tumor size shrinkage at 1 mg/kg, ip for 32 days; type: functional, organism-based; settings: time 32.0 day
CNE-2 [7] = assay: Antitumor activity against human CNE-2 cells xenografted in nu/nu mouse assessed as induction of tumor size shrinkage at 1 mg/kg, po for 32 days; type: functional, organism-based; settings: time 32.0 day
[8] = Half life in Kunming mouse at 2 mg/kg, iv measured up to 6 hrs by HPLC analysis; type: ADME, organism-based; settings: in vivo
Outline: (§2)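 Male Kunming mice, 9–11 weeks old, about 23 g, four per group, were given a single 2 mg/kg dose intravenously or orally. Blood was sampled at 0, 10, 15, 30 min and 1, 2, 4, 6 h. For each sample, 40 μL plasma was deproteinized with 200 μL acetonitrile and centrifuged 10 min at 12 000 rpm before analysis.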

[9] = Oral bioavailability in Kunming mouse at 2 mg/kg measured up to 6 hrs by HPLC analysis; type: ADME, organism-based; settings: in vivo; outline: as §2
CNE-2 [10] = assay: Cytotoxicity in human CNE-2 cells assessed as reduction in cell viability incubated for 48 hrs by MTT assay; type: cell-based; settings: CNE-2, 48 h
Outline: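 Cells were seeded at 3 × 10³ cells per well and grown for 24 h at 37 °C in 5% CO₂. CNE2 was grown in RPMI 1640 and HeLa and HepG2 in DMEM, each with 10% FBS and 1% penicillin/streptomycin. Cells were exposed to 0−20 μM inhibitor for 48 h, with a DMSO solvent control. MTT (0.5 mg/mL) was then added for 3 h.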

CNE-2 [11] = assay: Induction of apoptosis in human CNE-2 cells assessed as early apoptosis cells level at 20 nM incubated for 12 hrs by Annexin-V/FITC staining based FACS analysis (reference value: 1.45%); type: cell-based; settings: cne-2, 12 h, 0.02 µM
CNE-2 [12] = assay: Induction of apoptosis in human CNE-2 cells assessed as necrosis cells level at 20 nM incubated for 12 hrs by Annexin-V/FITC staining based FACS analysis (reference value: 1.45%); type: cell-based; settings: cne-2, 12 h, 0.02 µM
CNE-2 [13] = assay: Induction of apoptosis in human CNE-2 cells assessed as early apoptosis cells level at 50 nM incubated for 12 hrs by Annexin-V/FITC staining based FACS analysis (reference value: 1.45%); type: cell-based; settings: cne-2, 12 h, 0.05 µM
CNE-2 [14] = assay: Induction of apoptosis in human CNE-2 cells assessed as necrosis cells level at 50 nM incubated for 12 hrs by Annexin-V/FITC staining based FACS analysis (reference value: 1.45%); type: cell-based; settings: cne-2, 12 h, 0.05 µM
CNE-2 [15] = assay: Induction of apoptosis in human CNE-2 cells assessed as early apoptosis cells level at 200 nM incubated for 12 hrs by Annexin-V/FITC staining based FACS analysis (reference value: 1.45%); type: cell-based; settings: cne-2, 12 h, 0.2 µM
CNE-2 [16] = assay: Induction of apoptosis in human CNE-2 cells assessed as viable cells level at 500 nM incubated for 12 hrs by Annexin-V/FITC staining based FACS analysis (reference value: 96.7%); type: cell-based; settings: read-out: Activity
Outline: (§3)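 CNE2 cells (RPMI 1640 with 10% FBS) were seeded at 5 × 10⁴ cells per well. After 24 h they were treated with compound in 0.05% DMSO for 12 h. Cells were then washed twice with PBS, pelleted, and stained in binding buffer with Annexin V-FITC and PI for flow cytometry.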

CNE-2 [17] = assay: Induction of apoptosis in human CNE-2 cells assessed as early apoptosis cells level at 500 nM incubated for 12 hrs by Annexin-V/FITC staining based FACS analysis (reference value: 1.45%); type: cell-based; settings: cne-2, 12 h, 0.5 µM
CNE-2 [18] = assay: Induction of apoptosis in human CNE-2 cells assessed as late apoptosis cells level at 500 nM incubated for 12 hrs by Annexin-V/FITC staining based FACS analysis (reference value: 1.45%); type: cell-based; settings: cne-2, 12 h, 0.5 µM
CNE-2 [19] = assay: Induction of apoptosis in human CNE-2 cells assessed as viable cells level at 70 nM incubated for 12 hrs by Annexin-V/FITC staining based FACS analysis (reference value: 93.2%); type: cell-based; settings: read-out: Activity; outline: as §3
CNE-2 [20] = assay: Induction of apoptosis in human CNE-2 cells overexpressing HSP90 assessed as viable cells level at 70 nM incubated for 12 hrs by Annexin-V/FITC staining based FACS analysis (reference value: 93.2%); type: cell-based; settings: read-out: Activity
CNE-2 [21] = assay: Induction of apoptosis in human CNE-2 cells overexpressing HSP90 assessed as late apoptosis cells level at 70 nM incubated for 12 hrs by Annexin-V/FITC staining based FACS analysis (reference value: 2.18%); type: cell-based; settings: cne-2, 12 h, 0.07 µM
CNE2 (Homo sapiens) [22] = assay: Induction of apoptosis in human CNE2 cells at 70 nM incubated for 12 hrs in presence of HSP90-beta siRNA by Annexin-V/FITC staining based FACS analysis; settings: cne2, 12 h, 0.07 µM
CNE2 (Homo sapiens) [23] = assay: Induction of apoptosis in human CNE2 cells at 70 nM incubated for 12 hrs in presence of HSP90-alpha siRNA by Annexin-V/FITC staining based FACS analysis; settings: cne2, 12 h, 0.07 µM

CC(C)(C)c1ccc(Cn2cc(-c3cc(O)c(O)c(O)c3)nn2)cc1
Ratio IC50 [1]: 5
inhibition [2]: Active
Activity (CNE-2 [3]): Active
Activity (CNE-2 [4]): inactive
inhibition [5]: inactive
Activity (CNE-2 [6]): Active
Activity (CNE-2 [7]): Active
half-life [8]: 1.1 h
bioavailability [9]: 12%
IC50 (CNE-2 [10]): 0.04 µM
Activity (CNE-2 [11]): 4.08%
Activity (CNE-2 [12]): 0.17%
Activity (CNE-2 [13]): 7.17%
Activity (CNE-2 [14]): 0.37%
Activity (CNE-2 [15]): 13%
viability at 0.5 µM (CNE-2 [16]): 32%
Activity (CNE-2 [17]): 33.6%
Activity (CNE-2 [18]): 33.4%
viability at 0.07 µM (CNE-2 [19]): 75%
viability at 0.07 µM (CNE-2 [20]): 94%
Activity (CNE-2 [21]): 1.28%
Activity (CNE2 (Homo sapiens) [22]): Non-Toxic
Activity (CNE2 (Homo sapiens) [23]): Non-Toxic
